Experimental data published in ChEMBL document CHEMBL2434823, “Design, synthesis and biological activities of some 7-aminocephalosporanic acid derivatives” (Eur J Med Chem, 2013).

Key:
Assay type in all cases: functional
Conditions in all cases: read-out: IZ
[1] = tested on: Bacillus cereus; experiment: Antimicrobial activity against Bacillus cereus 702 Roma at 10 ug
[2] = tested on: Enterococcus faecalis; experiment: Antimicrobial activity against Enterococcus faecalis ATCC 29212 at 10 ug
[3] = tested on: Staphylococcus aureus; experiment: Antimicrobial activity against Staphylococcus aureus ATCC 25923 at 10 ug
[4] = tested on: Pseudomonas aeruginosa; experiment: Antimicrobial activity against Pseudomonas aeruginosa ATCC 43288 at 10 ug
[5] = tested on: Yersinia pseudotuberculosis; experiment: Antimicrobial activity against Yersinia pseudotuberculosis ATCC 911 at 10 ug
Method in brief: (§1)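 Compounds were dissolved in […] as 20.000 µg/mL stocks. Ampicillin (10 µg) was the reference antibacterial, and DMSO diluted 1:10 was the solvent control.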

[6] = tested on: Escherichia coli; experiment: Antimicrobial activity against Escherichia coli ATCC 25922 at 10 ug; method in brief: as §1

**Q.** How did the zone of inhibition at 10 µg/disc [1] turn out when `CC1(C)S[C@@H]2[C@H](NC(=O)[C@H](N)c3ccccc3)C(=O)N2[C@H]1C(=O)O` [AMPICILLIN] was run?
**A.** The zone of inhibition at 10 µg/disc was 15 mm.

**Q.** And the zone of inhibition at 10 µg/disc [2]?
**A.** Its zone of inhibition at 10 µg/disc is 10 mm.

**Q.** What about the zone of inhibition at 10 µg/disc [3] of the same compound?
**A.** Its zone of inhibition at 10 µg/disc is 35 mm.

**Q.** What about the zone of inhibition at 10 µg/disc [4] of the same compound?
**A.** Its zone of inhibition at 10 µg/disc is 18 mm.

**Q.** What about the zone of inhibition at 10 µg/disc [5] of the same compound?
**A.** The zone of inhibition at 10 µg/disc was 18 mm.

**Q.** What about the zone of inhibition at 10 µg/disc [6] of the same compound?
**A.** Its zone of inhibition at 10 µg/disc is 10 mm.
